ChEMBL document CHEMBL1149786, “Synthesis and antihypertensive effects of new methylthiomorpholinphenol derivatives” (2008)
Activity calls are given as the source filed them. No cut-off for these calls is given here.

How the values were obtained:
Rattus norvegicus [1] = assay: Antihypertensive effect in anesthetized Wistar rat; assay type: functional
Method in brief: (§1)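 Male Wistar rats (280–320 g) under sodium pentobarbital (45 mg/kg, ip), tracheotomised. Right carotid cannulated (PE50) to a pressure transducer recording systolic, diastolic and mean arterial pressure and heart rate. Cumulative iv doses via femoral vein every 5 min: test series 0.0001–10 mg/kg, reference drugs 0.0001–1.0 mg/kg, n = 5. Change measured from pre-dose basal; ED50 taken from a fitted dose–effect model.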

Rattus norvegicus [2] = assay: Hypotensive effect in anesthetized Wistar rat arterial pressure model at 3.1 mg/kg administered through femoral vein; assay type: functional, organism-based; set-up: dose 3.1 mg/kg; conditions: Artery; method in brief: as §1
Rattus norvegicus [3] = assay: Hypotensive effect in anesthetized Wistar rat arterial pressure model assessed as decrease in heart rate at 1.0 mg/kg administered through femoral vein; assay type: functional, organism-based; set-up: dose 1 mg/kg; method in brief: as §1
Rattus norvegicus [4] = assay: Hypotensive effect in anesthetized Wistar rat arterial pressure model assessed as decrease in heart rate at 0.1 mg/kg administered through femoral vein; assay type: functional, organism-based; set-up: dose 0.1 mg/kg; method in brief: as §1
Rattus norvegicus [5] = assay: Antihypertensive effect in spontaneous hypertensive Wistar rat model assessed as maximum decrease in heart rate per min at 1.0 mg/kg, po after 120 mins; assay type: functional
Method in brief: (§2)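 Conscious spontaneously hypertensive rats given a single oral dose of 1.0 mg/kg. Systolic and diastolic pressure and heart rate followed over 2.0 h. The largest fall from baseline and the time at which it occurred were recorded for each variable.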

Rattus norvegicus [6] = assay: Hypotensive effect in anesthetized Wistar rat arterial pressure model at 0.0001 mg/kg administered through femoral vein; assay type: functional, organism-based; set-up: dose 0.0001 mg/kg; conditions: Artery; method in brief: as §1
Rattus norvegicus [7] = assay: Hypotensive effect in anesthetized Wistar rat arterial pressure model at 1.0 mg/kg administered through femoral vein; assay type: functional, organism-based; set-up: dose 1 mg/kg; conditions: Artery; method in brief: as §1
Rattus norvegicus [8] = assay: Hypotensive effect in anesthetized Wistar rat arterial pressure model assessed as decrease in heart rate at 3.1 mg/kg administered through femoral vein; assay type: functional, organism-based; set-up: dose 3.1 mg/kg; method in brief: as §1
Rattus norvegicus [9] = assay: Antihypertensive effect in spontaneous hypertensive Wistar rat model assessed as maximum decrease in systolic arterial pressure at 1.0 mg/kg, po after 60 mins; assay type: functional, Artery; method in brief: as §2
Rattus norvegicus [10] = assay: Antihypertensive effect in spontaneous hypertensive Wistar rat model assessed as maximum decrease in diastolic arterial pressure at 1.0 mg/kg, po after 60 mins; assay type: functional, Artery; method in brief: as §2
Rattus norvegicus [11] = assay: Hypotensive effect in anesthetized Wistar rat arterial pressure model assessed as decrease in heart rate at 10.0 mg/kg administered through femoral vein; assay type: functional, organism-based; set-up: dose 10 mg/kg; method in brief: as §1
Rattus norvegicus [12] = assay: Hypotensive effect in anesthetized Wistar rat arterial pressure model at 10.0 mg/kg administered through femoral vein; assay type: functional, organism-based; set-up: dose 10 mg/kg; conditions: Artery; method in brief: as §1
Rattus norvegicus [13] = assay: Hypotensive effect in anesthetized Wistar rat arterial pressure model assessed as decrease in heart rate at 0.01 mg/kg administered through femoral vein; assay type: functional, organism-based; set-up: dose 0.01 mg/kg; method in brief: as §1
Rattus norvegicus [14] = assay: Antihypertensive effect in anesthetized Wistar rat assessed as change systolic arterial pressure at 10.0 mg/kg administered through femoral vein; assay type: functional, Artery; method in brief: as §1
Rattus norvegicus [15] = assay: Antihypertensive effect in anesthetized Wistar rat assessed as change mean arterial pressure at 10.0 mg/kg administered through femoral vein; assay type: functional, Artery; method in brief: as §1
Rattus norvegicus [16] = assay: Antihypertensive effect in spontaneous hypertensive Wistar rat model assessed as maximum decrease in heart rate per min at 1.0 mg/kg, po after 80 mins; assay type: functional; method in brief: as §2
Rattus norvegicus [17] = assay: Antihypertensive effect in spontaneous hypertensive Wistar rat model assessed as maximum decrease in diastolic arterial pressure at 1.0 mg/kg, po after 80 mins; assay type: functional, Artery; method in brief: as §2
Rattus norvegicus [18] = assay: Antihypertensive effect in anesthetized Wistar rat assessed as change diastolic arterial pressure at 10.0 mg/kg administered through femoral vein; assay type: functional, Artery; method in brief: as §1
Rattus norvegicus [19] = assay: Antihypertensive effect in spontaneous hypertensive Wistar rat model assessed as maximum decrease in systolic arterial pressure at 1.0 mg/kg, po after 80 mins; assay type: functional, Artery; method in brief: as §2
Rattus norvegicus [20] = assay: Hypotensive effect in anesthetized Wistar rat arterial pressure model assessed as decrease in heart rate at 0.0001 mg/kg administered through femoral vein; assay type: functional, organism-based; set-up: dose 0.0001 mg/kg; method in brief: as §1
Rattus norvegicus [21] = assay: Antihypertensive effect in spontaneous hypertensive Wistar rat model assessed as maximum decrease in heart rate per min at 1.0 mg/kg, po after 110 mins; assay type: functional; method in brief: as §2
Rattus norvegicus [22] = assay: Antihypertensive effect in spontaneous hypertensive Wistar rat model assessed as maximum decrease in diastolic arterial pressure at 1.0 mg/kg, po after 100 mins; assay type: functional, Artery; method in brief: as §2
Rattus norvegicus [23] = assay: Hypotensive effect in anesthetized Wistar rat arterial pressure model assessed as decrease in heart rate at 0.001 mg/kg administered through femoral vein; assay type: functional, organism-based; set-up: dose 0.001 mg/kg; method in brief: as §1
Rattus norvegicus [24] = assay: Antihypertensive effect in spontaneous hypertensive Wistar rat model assessed as maximum decrease in systolic arterial pressure at 1.0 mg/kg, po after 100 mins; assay type: functional, Artery; method in brief: as §2
Rattus norvegicus [25] = assay: Hypotensive effect in anesthetized Wistar rat arterial pressure model at 0.1 mg/kg administered through femoral vein; assay type: functional, organism-based; set-up: dose 0.1 mg/kg; conditions: Artery; method in brief: as §1
Rattus norvegicus [26] = assay: Hypotensive effect in anesthetized Wistar rat arterial pressure model at 0.001 mg/kg administered through femoral vein; assay type: functional, organism-based; set-up: dose 0.001 mg/kg; conditions: Artery; method in brief: as §1
Rattus norvegicus [27] = assay: Antihypertensive effect in spontaneous hypertensive Wistar rat model assessed as maximum decrease in heart rate per min at 1.0 mg/kg, po after 100 mins; assay type: functional; method in brief: as §2
Rattus norvegicus [28] = assay: Hypotensive effect in anesthetized Wistar rat arterial pressure model at 0.01 mg/kg administered through femoral vein; assay type: functional, organism-based; set-up: dose 0.01 mg/kg; conditions: Artery; method in brief: as §1
Rattus norvegicus [29] = assay: Antihypertensive effect in spontaneous hypertensive Wistar rat model assessed as maximum decrease in systolic arterial pressure at 1.0 mg/kg, po after 90 mins; assay type: functional, Artery; method in brief: as §2
Rattus norvegicus [30] = assay: Antihypertensive effect in spontaneous hypertensive Wistar rat model assessed as maximum decrease in diastolic arterial pressure at 1.0 mg/kg, po after 90 mins; assay type: functional, Artery; method in brief: as §2
Rattus norvegicus [31] = assay: Antihypertensive effect in anesthetized Wistar rat assessed as reduction of mean arterial pressure at 1 mg/kg administered through femoral vein; assay type: functional, organism-based; set-up: dose 1 mg/kg; conditions: Artery
Method in brief: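 Male Wistar rats (280–320 g) anesthetized with sodium pentobarbital (45 mg/kg ip), tracheotomized; right carotid artery cannulated to a pressure transducer recording systolic, diastolic and mean arterial pressure and heart rate. Compounds given IV via femoral vein as cumulative dose–effect curve (0.0001–10 mg/kg), doses every five minutes; n = 5.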

Rattus norvegicus [32] = assay: Antihypertensive effect in anesthetized Wistar rat assessed as reduction of diastolic arterial pressure at 1 mg/kg administered through femoral vein; assay type: functional, organism-based; set-up: dose 1 mg/kg; conditions: Artery; method in brief: as §1
Rattus norvegicus [33] = assay: Antihypertensive effect in spontaneous hypertensive Wistar rat model assessed as maximum decrease in heart rate per min at 1.0 mg/kg, po after 70 mins; assay type: functional; method in brief: as §2
Rattus norvegicus [34] = assay: Antihypertensive effect in anesthetized Wistar rat assessed as reduction of systolic arterial pressure at 1 mg/kg administered through femoral vein; assay type: functional, organism-based; set-up: dose 1 mg/kg; conditions: Artery; method in brief: as §1
Rattus norvegicus [35] = assay: Antihypertensive effect in spontaneous hypertensive Wistar rat model assessed as maximum decrease in systolic arterial pressure at 1.0 mg/kg, po after 50 mins; assay type: functional, Artery; method in brief: as §2

Structure (SMILES)	ED50 (Rattus norvegicus [1]) [mg/kg]	Activity (Rattus norvegicus [2])	Activity (Rattus norvegicus [3])	Activity (Rattus norvegicus [4])	Activity (Rattus norvegicus [7])	Activity (Rattus norvegicus [8])	Activity (Rattus norvegicus [10]) [mmHg]	Activity (Rattus norvegicus [11])	Activity (Rattus norvegicus [12])	Activity (Rattus norvegicus [13])	further results
CC(C)(c1ccc(O)c(CN2CCSCC2)c1)c1ccc(O)c(CN2CCSCC2)c1	1.41	Active	Active	Active	Active	Active	12.6	Active	Active	Active	Activity (Rattus norvegicus [5]): 106.566; Activity (Rattus norvegicus [6]): Active; Activity (Rattus norvegicus [9]): 28.1 mmHg
O=C(N[C@H]1CCS[C@H]2CCC[C@@H](C(=O)O)N2C1=O)[C@@H](S)Cc1ccccc1 [OMAPATRILAT]	0.0058	–	–	–	–	–	–	–	–	–	–
CCCCc1nc(Cl)c(CO)n1Cc1ccc(-c2ccccc2-c2nnn[nH]2)cc1 [LOSARTAN]	0.0282	–	–	–	–	–	–	–	–	–	Activity (Rattus norvegicus [14]): 43.62 mmHg; Activity (Rattus norvegicus [15]): 41.31 mmHg; Activity (Rattus norvegicus [16]): 38.37; Activity (Rattus norvegicus [17]): 66.3 mmHg; Activity (Rattus norvegicus [18]): 45.64 mmHg; Activity (Rattus norvegicus [19]): 82.3 mmHg
Oc1ccc(Cl)cc1CN1CCSCC1	2.21	Active	–	–	Active	–	–	–	Active	Active	Activity (Rattus norvegicus [20]): Active; Activity (Rattus norvegicus [21]): 72.2; Activity (Rattus norvegicus [22]): 46.7 mmHg; Activity (Rattus norvegicus [23]): Active; Activity (Rattus norvegicus [24]): 73.9 mmHg
CC(C)(C)c1ccc(O)c(CN2CCSCC2)c1	1.04	Active	Active	Active	Active	–	31.8	Active	Active	Active	Activity (Rattus norvegicus [25]): Active; Activity (Rattus norvegicus [26]): Active; Activity (Rattus norvegicus [27]): 148 beats/min; Activity (Rattus norvegicus [24]): 71.5 mmHg
CC(C)(C)c1cc(CN2CCSCC2)c(O)c(CN2CCSCC2)c1	0.411	Active	Active	–	Active	Active	–	Active	Active	–	Activity (Rattus norvegicus [25]): Active; Activity (Rattus norvegicus [6]): Active; Activity (Rattus norvegicus [26]): Active; Activity (Rattus norvegicus [27]): 160 beats/min; Activity (Rattus norvegicus [28]): Active; Activity (Rattus norvegicus [29]): 95.8 mmHg; Activity (Rattus norvegicus [30]): 48.2 mmHg; Activity (Rattus norvegicus [31]): Active
C[C@H](CS)C(=O)N1CCC[C@H]1C(=O)O [CAPTOPRIL]	0.00062	–	–	–	–	–	–	–	–	–	Activity (Rattus norvegicus [32]): Active; Activity (Rattus norvegicus [33]): 52.04; Activity (Rattus norvegicus [34]): Active; Activity (Rattus norvegicus [22]): 36.5 mmHg; Activity (Rattus norvegicus [35]): 42 mmHg
Oc1cc(O)c(CN2CCSCC2)cc1CN1CCSCC1	0.363	–	Active	Active	–	Active	29.2	Active	–	Active	Activity (Rattus norvegicus [5]): 92.5; Activity (Rattus norvegicus [9]): 45.6 mmHg
